Assay outcomes (PubChem BioAssay)
Most compounds without a hit are left out; they make up all but 3% or so of the library.
SENP6 block = blocks the human protease SENP6; Q9GZR1; Recombinant SENP6 catalytic domain, aminoluciferin luminescence; inhibition, % at 10 µM; hit rate 1.8% among 330,000; AID 2599;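 active = inhibition above about 50% at the single tested dose, limit read from the data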;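 also: plate controls were DMSO wells with enzyme for no effect and DMSO wells lacking enzyme for full effect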
UBC13 inh = inhibitors of human UBC13 polyubiquitin chain formation; P61088; TR-FRET; inhibition, % at 20 µM; hit rate 0.47% among 330,000; AID 485273; in the data active = inhibition above about 45%, passing the limit was not always enough
SENP8 block-1 = SENP8 (human) protease inhibition. Q96LD8. hit rate 0.64% among 360,000. recombinant SENP8, Nedd8 substrate fluorescence. inhibition, % at 20 µM; in the data active = inhibition mostly above about 40%, no sharp cut-off; inactive = mostly below about 27%
SENP7 inh = inhibitors of human SENP7 protease. Q9BQF6. recombinant SENP7, Z-RLRGG-aminoluciferin luminescence, 40 min. inhibition, % at 5 µM. hit rate 1.5% among 330,000. AID 434973;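 active = inhibition above about 50% at the single test dose, limit read from the data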;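 also: plate controls were DMSO with enzyme for no effect and no enzyme buffer wells for full effect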
SENP8 block-2 = blocks the human protease SENP8; Q96LD8; purified SENP8, Z-RLRGG-aminoluciferin cleavage, luminescence; inhibition, % at 10 µM; hit rate 1.2% among 330,000; AID 2540; in the data active = inhibition above about 50%
Apaf1 inhib = human Apaf-1 inhibition; O14727; reconstituted apoptosome caspase-3 activity, DEVD-Rh110 fluorescence; inhibition, % at 20 µM; hit rate 0.71% among 330,000; AID 489030; active = inhibition of at least 40% at 20 µM;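 also: plate controls were DMSO wells for no effect and DEVD-CHO caspase inhibitor wells for full effect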
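Assay system – apoptosome proteins · Medium – Hepes buffer, pH 7.5 · Also added – cytochrome c with DEVD-Rh110 · Timing – 30 min compound preincubation, 50 min activation, room temperature · Detection – Rh110 fluorescence, excitation 480 nm, emission 540 nm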
SENP8 conf = human SENP8 inhibition, confirmed. Recombinant SENP8, Z-RLRGG-aminoluciferin luminescence, 60 min. inhibition, % at 12.5 µM. AID 488912. hit rate 40% among 6,200. shares compounds with SENP7 inh;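 active = mean inhibition across replicates above about 50%, limit read from the data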
SENP6 conf = human SENP6 inhibition, confirmed; shares compounds with SENP7 inh; recombinant SENP6, Z-RLRGG-aminoluciferin luminescence; inhibition, % at 12.5 µM; hit rate 58% among 6,200; AID 488915
SENP7 confirm = human SENP7 inhibition, confirmed; shares compounds with SENP7 inh; recombinant SENP7, Z-RLRGG-aminoluciferin luminescence, 40 min; inhibition, % at 12.5 µM; hit rate 69% among 6,200
Casp3 select = caspase-3 inhibition (SENP selectivity assay); shares compounds with SENP7 inh; purified caspase-3, Z-DEVD-aminoluciferin luminescence, 60 min; inhibition, % at 12.5 µM; hit rate 60% among 6,200;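 active = mean inhibition above about 50%, limit read from the data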;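 also: plate controls were enzyme with DMSO for no effect and wells without caspase-3 for full effect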
Luc interf = luminescence interference (SENP counter-screen); hit rate 39% among 6,200; shares compounds with SENP7 inh; inhibition, % at 12.5 µM; AID 488919; Pre-incubated SENP8/Z-RLRGG-aminoluciferin, luciferase luminescence interference;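 active = mean inhibition above about 50% when retested at one dose, limit read from the data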;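 also: plate controls were DMSO wells with completed reaction for no effect and substrate without enzyme for full effect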
Numbers without * were called inactive; / = no result shown.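 The calls were made as follows, unless noted: active = mean inhibition above about 50% in the one-dose retest (limit read from the data); inactive = the rest.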

SMILES	SENP6 block	UBC13 inh	SENP8 block-1	SENP7 inh	SENP8 block-2	Apaf1 inhib	SENP8 conf	SENP6 conf	SENP7 confirm	Casp3 select	Luc interf
COC(=O)Cc1ccc(NC(=O)c2ccc(Br)o2)cc1	51*	2	11	32	26	6	37	31	68*	70*	49
COc1cccc(NC(=O)/C=C/c2ccco2)c1	58*	5	2	92*	84*	-12	-12	88*	100*	93*	88*
CCOC(=O)c1[nH]c2ccccc2c1N=CN(C)C	-14	-2	-186	-8	-11	4	/	/	/	/	/
Clc1cc(Cl)c2nc(N3CCOCC3)sc2c1	-39	0	1	25	14	9	/	/	/	/	/
C#CCOCCOCCOCCNc1nc(N2CCN(C(=O)Cn3cc(CCCCN)nn3)CC2)nc(N2CCN(C(=O)[C@H](C(C)C)n3cc(CCO)nn3)CC2)n1	0	6	6	-1	-1	4	/	/	/	/	/
CC(=O)c1cc2c(=O)c3cc(C)ccc3oc2nc1C	75*	5	-144	64*	64*	4	44	23	50	56*	10
CCOC(=O)c1ccc(COC(=O)c2ccc(-c3nnc(-c4ccccc4)o3)cc2)o1	53*	2	-161	3	25	13	24	20	22	59*	51*
CCc1nc2ccc(C(=O)N(C)C(C)C)cn2c1N(CC)Cc1cccc(Br)c1	/	/	4	/	/	/	/	/	/	/	/
Cc1cccc(/C(N)=N/OC(=O)c2ccoc2C)c1	97*	-2	14	98*	94*	14	97*	97*	102*	97*	96*
Cc1ccc(C(=O)c2coc3ccc(OCC(=O)O)cc23)cc1	66*	0	19	29	33	0	47	43	77*	78*	66*
CC(=O)NCc1ccc(-c2csc(-c3cccs3)n2)cc1	62*	-4	-67	40	36	7	48	43	73*	35	57*
